Assay results as given in ChEMBL document CHEMBL1154044, “5-Nitro-2-furyl derivative actives against Trypanosoma cruzi: preliminary in vivo studies” (Eur J Med Chem, 2009).

Experiments:
[1] = system: Mus musculus; test: Toxicity in CD1 mouse heart at 450 mg/kg, po after 3 days by histological study; assay type: organism-based; set-up: dose 450 mg/kg, route oral; conditions: in vivo, 72 h
Outline: (§1)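 Healthy female CD1 mice (20–22 g), 5–7 per group, given a single oral (intragastric) or i.p. dose in saline:Tween 80 (4:1) vehicle. Sacrificed on day 3 after ether anaesthesia. Organs fixed in 10% aqueous formalin for histology. Scored against untreated animals from no change to +++ (many changes).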

[2] = system: Mus musculus; test: Toxicity in CD1 mouse heart at 300 mg/kg, ip after 3 days by histological study; assay type: organism-based; set-up: dose 300 mg/kg, route intraperitoneal; conditions: in vivo, 72 h; outline: as §1
[3] = system: Mus musculus; test: Toxicity in CD1 mouse lung at 450 mg/kg, po after 3 days by histological study; assay type: organism-based; set-up: dose 450 mg/kg, route oral; conditions: in vivo, 72 h; outline: as §1
[4] = system: Mus musculus; test: Toxicity in CD1 mouse lung at 300 mg/kg, ip after 3 days by histological study; assay type: organism-based; set-up: dose 300 mg/kg, route intraperitoneal; conditions: in vivo, 72 h; outline: as §1
[5] = system: Mus musculus; test: Toxicity in CD1 mouse brain at 450 mg/kg, po after 3 days by histological study; assay type: organism-based; set-up: dose 450 mg/kg, route oral; conditions: in vivo, 72 h; outline: as §1
[6] = system: Mus musculus; test: Toxicity in CD1 mouse brain at 300 mg/kg, ip after 3 days by histological study; assay type: organism-based; set-up: dose 300 mg/kg, route intraperitoneal; conditions: in vivo, 72 h; outline: as §1
[7] = system: Trypanosoma cruzi; test: Growth inhibition of Trypanosoma cruzi Tulahuen 2 epimastigote at 5 uM after 5 days; assay type: functional; conditions: Trypanosoma cruzi, Tulahuen 2, 120 h; read-out: GI
[8] = system: Mus musculus; test: Toxicity in CD1 mouse assessed as survival at 450 mg/kg, po after 3 days; assay type: organism-based; set-up: dose 450 mg/kg, route oral; conditions: in vivo, 72 h
Outline: (§2)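 Healthy 2-month-old female CD1 mice (20–22 g), groups of 5–7, given one oral dose by intragastric syringe or one i.p. injection. Compound suspended in saline:Tween 80 (4:1) with sonication just before dosing; vehicle-treated controls included. Weighed and observed daily over 3 days for skin, physical aspect, activity and faeces; survival recorded at day 3.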

[9] = system: Mus musculus; test: Toxicity in CD1 mouse assessed as increase in weight respect to day zero at 300 mg/kg, ip after 3 days; assay type: organism-based; set-up: dose 300 mg/kg, route intraperitoneal; conditions: in vivo, 72 h
Outline: (§3)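 Healthy 2-month-old female CD1 mice (20–22 g, 5–7 per group) received one dose. Oral doses of 450 or 300 mg/kg were given by intragastric syringe; i.p. doses of 300 or 150 mg/kg by injection. Drugs were suspended in saline:Tween 80 (4:1), and a vehicle-only control was included. Mice were weighed and observed daily for 3 days. Weight change is expressed as percent relative to day zero.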

[10] = system: Mus musculus; test: Toxicity in CD1 mouse assessed as leukocyte level at 450 mg/kg, po after 3 days; assay type: organism-based; set-up: dose 450 mg/kg, route oral; conditions: in vivo, 72 h
Outline: (§4)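 Healthy female CD1 mice (5–7 per group) received a single oral dose of 450 mg/kg or an i.p. dose of 300 mg/kg, with vehicle controls. On day 3 they were sacrificed under ether anaesthesia. Blood was drawn from the subclavian artery and kept at 0 °C in EDTA or heparin. Leukocytes, haemoglobin, haematocrit, GPT and GOT were measured within 24 h and compared with normal ranges.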

[11] = system: Mus musculus; test: Toxicity in CD1 mouse assessed as leukocyte level at 300 mg/kg, ip after 3 days; assay type: organism-based; set-up: dose 300 mg/kg, route intraperitoneal; conditions: in vivo, 72 h; outline: as §4
[12] = system: Mus musculus; test: Toxicity in CD1 mouse assessed as haemoglobin level at 450 mg/kg, po after 3 days; assay type: organism-based; set-up: dose 450 mg/kg, route oral; conditions: in vivo, 72 h; outline: as §4
[13] = system: Mus musculus; test: Toxicity in CD1 mouse assessed as haemoglobin level at 300 mg/kg, ip after 3 days; assay type: organism-based; set-up: dose 300 mg/kg, route intraperitoneal; conditions: in vivo, 72 h; outline: as §4
[14] = system: Mus musculus; test: Toxicity in CD1 mouse assessed as glutamic-pyruvate transaminase level at 450 mg/kg, po after 3 days; assay type: organism-based; set-up: dose 450 mg/kg, route oral; conditions: in vivo, 72 h; outline: as §4
[15] = system: Mus musculus; test: Toxicity in CD1 mouse assessed as glutamic-pyruvate transaminase level at 300 mg/kg, ip after 3 days; assay type: organism-based; set-up: dose 300 mg/kg, route intraperitoneal; conditions: in vivo, 72 h; outline: as §4
[16] = system: Mus musculus; test: Toxicity in CD1 mouse assessed as glutamic-oxalacetate transaminase level at 450 mg/kg, po after 3 days; assay type: organism-based; set-up: dose 450 mg/kg, route oral; conditions: in vivo, 72 h; outline: as §4
[17] = system: Mus musculus; test: Toxicity in CD1 mouse liver at 300 mg/kg, ip after 3 days by histological study; assay type: organism-based; set-up: dose 300 mg/kg, route intraperitoneal; conditions: in vivo, 72 h; outline: as §1
[18] = system: Mus musculus; test: Toxicity in CD1 mouse assessed as glutamic-oxalacetate transaminase level at 300 mg/kg, ip after 3 days; assay type: organism-based; set-up: dose 300 mg/kg, route intraperitoneal; conditions: in vivo, 72 h; outline: as §4
[19] = system: Mus musculus; test: Toxicity in CD1 mouse liver at 450 mg/kg, po after 3 days by histological study; assay type: organism-based; set-up: dose 450 mg/kg, route oral; conditions: in vivo, 72 h; outline: as §1
[20] = system: Mus musculus; test: Toxicity in CD1 mouse intestine at 450 mg/kg, po after 3 days by histological study; assay type: organism-based; set-up: dose 450 mg/kg, route oral; conditions: in vivo, 72 h; outline: as §1
[21] = system: Mus musculus; test: Toxicity in CD1 mouse intestine at 300 mg/kg, ip after 3 days by histological study; assay type: organism-based; set-up: dose 300 mg/kg, route intraperitoneal; conditions: in vivo, 72 h; outline: as §1
[22] = system: Mus musculus; test: Toxicity in CD1 mouse kidney at 450 mg/kg, po after 3 days by histological study; assay type: organism-based; set-up: dose 450 mg/kg, route oral; conditions: in vivo, 72 h; outline: as §1
[23] = system: Mus musculus; test: Toxicity in CD1 mouse kidney at 300 mg/kg, ip after 3 days by histological study; assay type: organism-based; set-up: dose 300 mg/kg, route intraperitoneal; conditions: in vivo, 72 h; outline: as §1
[24] = system: Mus musculus; test: Toxicity in CD1 mouse assessed as increase in weight respect to day zero at 450 mg/kg, po after 3 days; conditions: in vivo, 72 h
[25] = system: Mus musculus; test: Toxicity in CD1 mouse assessed as decrease in weight respect to day zero at 450 mg/kg, po after 3 days; assay type: organism-based; set-up: dose 450 mg/kg, route oral; scale not given: the % may be the effect or the level left; conditions: in vivo, 72 h; outline: as §3
[26] = system: Mus musculus; test: Toxicity in CD1 mouse assessed as survival at 300 mg/kg, ip after 3 days; assay type: organism-based; set-up: dose 300 mg/kg, route intraperitoneal; conditions: in vivo, 72 h; outline: as §2
[27] = system: Mus musculus; test: Toxicity in CD1 mouse assessed as hematocrite level at 450 mg/kg, po after 3 days; assay type: organism-based; set-up: dose 450 mg/kg, route oral; conditions: in vivo, 72 h; outline: as §4
[28] = system: Mus musculus; test: Toxicity in CD1 mouse assessed as hematocrite level at 300 mg/kg, ip after 3 days; assay type: organism-based; set-up: dose 300 mg/kg, route intraperitoneal; conditions: in vivo, 72 h; outline: as §4

Row | Compound | Activity [1] | Activity [2] | Activity [3] | Activity [4] | Activity [5] | Activity [6] | inhibition of growth at 5 µM [7] [%] | Activity [8] | Activity [9] [%] | Activity [10] [µL⁻¹] | Activity [11] [µL⁻¹] | Activity [12] [g/dL] | Activity [13] [g/dL] | Activity [14] [IU/L] | Activity [15] [IU/L] | Activity [16] [IU/L] | Activity [17] | Activity [18] [IU/L] | Activity [19] | Activity [20] | other results
1 | CCCCCCCCOC(=O)N/N=C/C=C/c1ccc([N+](=O)[O-])o1 | Non-toxic | Non-toxic | Non-toxic | Non-toxic | Non-toxic | Non-toxic | 92 | Non-toxic | 1 | 7750 | 10600 | 13.9 | 13.4 | 70.2 | 50.7 | 84 | Toxic | 57 | Toxic | Non-toxic | Activity [21]: Non-toxic; Activity [22]: Toxic; Activity [23]: Non-toxic; Activity [24]: 2%
2 | CCCCCCCOC(=O)N/N=C/C=C/c1ccc([N+](=O)[O-])o1 | Non-toxic | Non-toxic | Non-toxic | Non-toxic | Non-toxic | Non-toxic | 90 | Non-toxic | 4 | 9010 | 11100 | 13.4 | 14.2 | 62.7 | 46.1 | 139 | Toxic | 77.7 | Toxic | Non-toxic | Activity [25]: 0%; Activity [26]: Non-toxic; Activity [27]: 39.4%; Activity [21]: Non-toxic; Activity [22]: Non-toxic; Activity [23]: Non-toxic
3 | CCCCOC(=O)N/N=C/C=C/c1ccc([N+](=O)[O-])o1 | Non-toxic | Non-toxic | Non-toxic | Non-toxic | Non-toxic | Non-toxic | 87 | Non-toxic | 2 | 26600 | 31800 | 13.5 | 11.8 | 22.6 | 17 | 72 | Toxic | 76.5 | Toxic | Non-toxic | Activity [25]: 2%; Activity [26]: Non-toxic; Activity [28]: 37.2%; Activity [21]: Non-toxic; Activity [22]: Non-toxic; Activity [23]: Non-toxic
